HIF act = HIF pathway transcriptional activation. 300,000 tested, 0.32% active. activation, % at 7.5 µM (by protocol). U2OS HRE-luciferase reporter, luminescence; normalized: DMSO 0%, desferrioxamine 100%;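 active = mean activation of at least 10% of the iron chelator positive control signal, with at least half of replicates also reaching 10%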
T cell HTS = modulates CD8 T cell binding to vesicles; 2C CD8+ T cell-vesicle binding, flow cytometry; hits give low values; response (vesicle binding), % at 7 µM; 330,000 tested, 0.068% active; AID 2052;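 active = response, share of CD8 T cells binding vesicles, and their 90th percentile fluorescence all below set limits, cut at about 80% in these data, passing the limit was not always enough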;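 note: values below 100% mean blocked vesicle binding to the CD8+ T cells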
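Assay system – 2C mouse CD8+ T cells · Also added – QL9-loaded Drosophila micro-vesicles · Timing – Cell–vesicle co-incubation 1.5 h at 37 °C, staining 20 min on ice · Signal – flow cytometry of vesicle-bound cells · Measure – percent CD8+ FL2 mean versus row control · Controls – Peptide-free naked vesicles (low) and QL9 vesicles with 0.7% DMSO vehicle (high)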
SUMO Mot1 rescue = SUMOylation pathway inhibition by Mot1-301 growth rescue; S. cerevisiae Mot1-301 growth rescue, ATP luminescence, 38.5C; percent above DMSO median, 100 means doubled; growth rescue, % at 18.8 µM; 320,000 tested, 1% active; AID 2716;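 active = every valid replicate shows activation above 250% relative to neutral control wells; inactive = the rest, any valid replicate at or below 250%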
GASC-1 inh = blocks human GASC-1 demethylase activity; GST-JMJD2C(1-420) H3K9me3 demethylation, DELFIA europium; 330,000 tested, 0.069% active; inhibition, % at 2.35 µM; Q9H3R0;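 active = more than half of a compound's replicate wells show inhibition beyond 50%, single wells judged on their own value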;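 note: signal counts dimethyl H3K9 product captured on neutravidin plate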
Target sequence (Q9H3R0 1-420 limits assumed): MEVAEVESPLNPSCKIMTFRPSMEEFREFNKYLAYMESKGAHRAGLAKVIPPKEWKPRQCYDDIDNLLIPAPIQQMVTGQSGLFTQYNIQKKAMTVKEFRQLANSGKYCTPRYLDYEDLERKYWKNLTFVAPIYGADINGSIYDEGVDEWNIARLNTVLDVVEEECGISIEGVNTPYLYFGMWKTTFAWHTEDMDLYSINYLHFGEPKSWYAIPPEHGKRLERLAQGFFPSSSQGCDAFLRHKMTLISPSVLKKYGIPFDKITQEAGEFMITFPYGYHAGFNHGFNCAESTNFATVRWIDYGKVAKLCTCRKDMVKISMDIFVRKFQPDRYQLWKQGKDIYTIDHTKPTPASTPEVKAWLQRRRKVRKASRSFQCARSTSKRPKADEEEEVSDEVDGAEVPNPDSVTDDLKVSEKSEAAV
Yeast Mot1 SUMO = SUMO pathway inhibitors in yeast Mot1-301 growth | S. cerevisiae Mot1-301 galactose growth, ATP luminescence, 24 h; -100 = growth of slx-deleted rescue strain | shares compounds with SUMO Mot1 rescue | 2,300 tested, under 10 active | growth activity, percent, % at 42 µM;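 active = Signal drops as the depositor expects, and the fitted half-maximal dose is no more than ten times the top valid tested dose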;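 note: more negative values mean stronger growth rescue toward the control strain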
A number is an active result; - = inactive; . = no result shown; + = active, no number. An excerpt weighted towards active compounds, which were near 1.4% of everything screened.

SMILES	HIF act	T cell HTS	SUMO Mot1 rescue	GASC-1 inh	Yeast Mot1 SUMO
Cc1ccc(OCCNC(=O)c2ccccc2SCC(=O)N2CCCC2)cc1	-	-	-	-	.
Cc1ccc(OCC(=O)NN2C(=O)c3ccccc3C2=O)c(C)c1	-	-	436	-	-
CCc1ccccc1Nc1nc(N)nc(COC(=O)CCC(=O)c2ccc(F)cc2)n1	.	-	-	-	.
COc1ccccc1/C=N/NC(=S)NCc1ccco1	-	-	-	-	.
NC(=O)C1CCN(C(=O)Cc2ccsc2)CC1	-	-	-	-	.
Cc1ccc(C(=O)/C=C/Nc2ccccc2C(N)=O)cc1	-	-	481	-	-
COC(=O)c1cccc(C(=O)N2CCCC(Nc3ccc(C)c(C)c3)C2)c1 (centres undefined)	-	-	-	-	.
COc1ccc(NC(=O)/C(=C\c2ccc(OC)c(OC)c2)NC(=O)c2ccco2)cc1	-	-	-	-	.
CC1(C)NC(=O)N(CC(=O)N2CCN(S(=O)(=O)c3ccccc3C(F)(F)F)CC2)C1=O	.	-	-	-	.
O=C(Nc1cc(S(=O)(=O)N2CCOCC2)ccc1N1CCCCC1)c1ccccc1Br	.	-	-	-	.
Cc1ccc(O)c(C(=O)CC(=O)c2cccc(F)c2)c1	-	-	538	-	-
O=C(O)C1C2CCC(O2)C1C(=O)NCCC1=CCCCC1 (centres undefined)	-	-	364	-	-
CCOc1ccc(-c2nnc(N(CC)C(=O)C3CCC3)s2)cc1	-	-	-	-	.
CS(=O)(=O)N(CC(=O)N1CCCC1)c1cccc(Cl)c1Cl	-	-	530	-	-
CCN1C(=NCCCCO)N[C@@H](c2cccc(C(F)(F)F)c2)C(C(=O)OC)=C1C	-	-	658	-	-
CC(C)(C)NC(=S)NC(C)(C)C	-	.	.	-	.
COCCCn1c(O)c(/C=C2\N=C(C#N)C(=Nc3ccc(C)cc3)O2)sc1=S	-	-	-	-	.
Brc1ccccc1/C=N/Nc1ccccn1	-	-	-	-	.
C=CCNC(=O)NC(=O)COC(=O)CCCSc1nc2ccccc2[nH]1	-	-	612	-	-
Cc1cc(OCC(=O)Nc2ccc(CN3CCOCC3)cc2)c2c(C)cc(=O)oc2c1	-	-	-	-	.
Cc1cc(C)cc(NC(=O)Nc2ccccc2N2CCCCC2)c1	-	-	-	-	.
CCOC(=O)COc1ccc2c(=O)c(-c3ccc(OC)c(OC)c3)c(C(=O)OCC)oc2c1	-	-	-	-	.
O=c1/c(=C/c2ccco2)sc2nc(-c3ccccc3Br)nn12	.	-	381.3	.	-
COc1ccc(C(=O)NC(=S)Nc2ccc(CN3CCCCC3)cc2)cc1Cl	-	-	636	-	-
Cc1cccc(-c2ncc(CN3CCCC(CO)(Cc4ccccc4C)C3)cn2)c1 (centres undefined)	-	-	-	-	.
SMILES	HIF act	T cell HTS	SUMO Mot1 rescue	GASC-1 inh	Yeast Mot1 SUMO
N#CC(C#N)=C1NC2(CCCCC2)Cc2ccccc21	-	-	-	-	.
CN(C)CCN(C(=O)c1ccc(N2C(=O)CCC2=O)cc1)c1nc2cc3c(cc2s1)OCCO3	-	-	.	-	.
CCc1cc(=O)oc2cc(C)cc(OCC(=O)NCC3CCC(C(=O)O)CC3)c12 (centres undefined)	-	-	-	-	.
CC(C)COc1ccc(C(=O)Nc2ccc([N+](=O)[O-])cc2)cc1	15	-	691	-	-
CCOC(=O)c1c(NC(=O)c2nn(CC)cc2Br)sc(C)c1C	.	-	-	-	.
Cc1ccccc1-n1nnnc1SCC(=O)NC1CC1	.	-	-	-	.
CN1CCN(c2nc(-c3ccc(Cl)cc3Cl)nc3ccccc23)CC1	-	-	-	-	.
COC(=O)C1=C(C)N(Cc2ccccc2)C(=NCc2cccc(C(F)(F)F)c2)N[C@H]1c1cccc(F)c1	-	.	-	-	.
O=C(COC(=O)c1ccc(O)cc1)Nc1ccccc1[N+](=O)[O-]	-	-	-	.	.
CC(NC(=O)c1ccncc1)c1ccc(Cl)cc1Cl (centres undefined)	-	-	-	-	.
CCOc1ccccc1OCCC(=O)NNC(=O)Cn1nc(C)cc1C	-	-	-	-	.
C#CCOCCOCCOCCNc1nc(N2CCN(C(=O)[C@H](CCCCN)n3cc(C(N)CO)nn3)CC2)nc(N2CCN(C(=O)[C@H](CCC(=O)O)n3cc(C(N)[C@H](C)CC)nn3)CC2)n1 (some centres undefined)	-	-	-	-	.
CCOC(=O)C(=CNc1ccc(C(F)(F)F)cc1)C(=O)OCC	-	-	-	-	.
Cc1ccccc1-n1ncc2c([N+](=O)[O-])cc([N+](=O)[O-])cc21	-	-	420.6	-	-
CSc1nsc(SCC(=O)Nc2cccc(C(=O)O)c2)n1	-	-	782.0	-	-
Cc1sc2ncnc(N3CCC(C(=O)NNC(=O)COc4ccccc4F)CC3)c2c1C	-	-	422	-	-
Cc1nnc(SCC(=O)NC(C)(C)C)n1NCc1ccc(Cl)cc1	.	-	785	-	-
O=C(c1cc(F)ccc1F)C1CCCN(C(=O)c2ccc3nccnc3c2)C1 (centres undefined)	-	-	670	-	-
O=C(N/N=C/c1ccccn1)NC12CC3CC(CC(C3)C1)C2	-	-	612	-	-
Cc1ccc(C(=O)Nc2nc(-c3ccc(F)cc3)cs2)o1	-	-	410	-	-
CC1CN(S(=O)(=O)c2cccc(C(=O)N=c3sccn3C)c2)CC(C)O1 (centres undefined)	-	-	396	-	-
Cc1c(NC(=O)c2ccc(CC(C)C)o2)c(=O)n(-c2ccccc2)n1C	-	-	-	-	.
COc1ccc(OCCC(=O)OCC(=O)NCc2ccc(F)cc2)cc1	-	-	-	-	.
C/C(=N\N=C(c1ccccc1)c1ccccc1)c1ccco1	-	-	576.4	-	-
COCCNC(=O)C(=O)N/N=C(\C)CC(=O)Nc1cccc(C(F)(F)F)c1	-	-	445	-	-
SMILES	HIF act	T cell HTS	SUMO Mot1 rescue	GASC-1 inh	Yeast Mot1 SUMO
O=C(c1ccco1)N1CCN(C2CC(=O)N(c3ccc(F)c(Cl)c3)C2=O)CC1 (centres undefined)	-	-	551	-	-
COCC(=O)Nc1c(C(=O)Nc2ccc3c(c2)OCO3)oc2ccccc12	-	-	414.9	-	-
Cc1ccc(S(=O)(=O)NCC(C)n2cncn2)cc1 (centres undefined)	-	-	533	-	-
CCn1c(SCC(=O)Nc2cc(C(C)(C)C)nn2-c2ccccc2)nnc1-c1cccs1	-	-	-	-	.
O=C1CCCN1CCC(=O)N1CCCC(N2CCN(c3ccccc3F)CC2)C1 (centres undefined)	-	-	481	-	-
CC(CNC(=O)c1ccc(OC2CCN(Cc3ccccn3)CC2)cc1)c1ccccc1 (centres undefined)	-	-	-	-	.
CCn1nc(CC(=O)Nc2ccc(-n3cnnn3)c(C)c2)c2ccccc2c1=O	-	-	723.7	-	-
C#CCOCCOCCOCCNc1nc(N2CCN(C(=O)[C@H](CCC(=O)O)n3cc([C@@H](N)[C@H](C)CC)nn3)CC2)nc(N2CCN(C(=O)[C@H](CCC(=O)O)n3cc([C@@H](N)CC(N)=O)nn3)CC2)n1	.	-	-	-	.
COc1ccc(NC(=O)c2cc(S(=O)(=O)Nc3ccc(OC)cc3)cs2)cc1	-	-	527	-	-

Compound activity: PubChem, several laboratories
